ChEMBL document CHEMBL3600302, “A Ligand-Based Drug Design. Discovery of 4-Trifluoromethyl-7,8-pyranocoumarin as a Selective Inhibitor of Human Cytochrome P450 1A2” (J Med Chem, 2015)

Legend:
[1] = target: T1, Cytochrome P450 1A1 (Homo sapiens, UniProt P04798); assay: Inhibition of human microsomal CYP1A1-dependent ethoxyresorufin-O-deethylase activity by spectrofluorimetric analysis in presence of NADPH regenerating solution
T1 sequence (P04798 whole entry): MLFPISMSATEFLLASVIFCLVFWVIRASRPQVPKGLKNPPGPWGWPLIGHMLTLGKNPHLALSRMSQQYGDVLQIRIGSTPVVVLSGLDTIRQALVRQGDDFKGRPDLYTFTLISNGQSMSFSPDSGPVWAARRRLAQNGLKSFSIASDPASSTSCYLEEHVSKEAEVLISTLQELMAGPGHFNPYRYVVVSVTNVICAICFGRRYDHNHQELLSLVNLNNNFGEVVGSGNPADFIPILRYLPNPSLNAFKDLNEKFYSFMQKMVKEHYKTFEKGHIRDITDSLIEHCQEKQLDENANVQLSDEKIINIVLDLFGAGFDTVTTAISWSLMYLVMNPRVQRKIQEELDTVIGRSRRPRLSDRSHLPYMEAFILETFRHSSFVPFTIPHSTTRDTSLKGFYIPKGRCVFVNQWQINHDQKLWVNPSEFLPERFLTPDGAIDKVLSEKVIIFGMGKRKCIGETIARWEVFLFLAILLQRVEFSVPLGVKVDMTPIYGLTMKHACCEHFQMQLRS
Outline: (§1)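 Microsomal P450 (final 5 nM) in 0.1 M potassium phosphate pH 7.6 with MgCl2 at 37 °C. Substrate final 5 µM: ethoxyresorufin for 1A1/1B1, methoxyresorufin for 1A2. […] Ki was taken as the x-intercept of Dixon plots (1/v0 vs [I]). Mean ± SD of three independent experiments. Selectivity ratios are ratios of these Ki.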

[2] = target: T2, Cytochrome P450 1A2 (Homo sapiens, UniProt P05177); assay: Inhibition of human microsomal CYP1A2-dependent methoxyresorufin-O-demethylase activity by spectrofluorimetric analysis in presence of NADPH regenerating solution
T2 sequence (P05177 whole entry): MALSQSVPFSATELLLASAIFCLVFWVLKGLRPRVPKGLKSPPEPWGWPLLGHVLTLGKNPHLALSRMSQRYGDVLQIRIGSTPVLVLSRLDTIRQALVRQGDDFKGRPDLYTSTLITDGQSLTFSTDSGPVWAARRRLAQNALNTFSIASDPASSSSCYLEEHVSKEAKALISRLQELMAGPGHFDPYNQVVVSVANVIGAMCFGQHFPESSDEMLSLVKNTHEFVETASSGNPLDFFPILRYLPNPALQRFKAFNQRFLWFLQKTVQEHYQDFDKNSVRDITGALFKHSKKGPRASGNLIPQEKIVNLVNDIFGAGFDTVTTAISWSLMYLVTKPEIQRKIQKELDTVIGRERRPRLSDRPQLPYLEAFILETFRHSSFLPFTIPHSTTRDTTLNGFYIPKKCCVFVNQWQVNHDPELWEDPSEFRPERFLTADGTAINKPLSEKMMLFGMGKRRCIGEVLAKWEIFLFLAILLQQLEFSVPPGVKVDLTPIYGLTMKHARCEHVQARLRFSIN
Outline: (§2)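 Microsomal P450 (final 5 nM) in 0.1 M potassium phosphate pH 7.6 with MgCl2 at 37 °C. Substrate final 5 µM: ethoxyresorufin for 1A1/1B1, methoxyresorufin for 1A2. Ki was taken as the x-intercept of Dixon plots (1/v0 vs [I]). Mean ± SD of three independent experiments. Selectivity ratios are ratios of these Ki.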

[3] = target: T3, Cytochrome P450 1B1 (Homo sapiens, UniProt Q16678); assay: Inhibition of human microsomal CYP1B1-dependent ethoxyresorufin-O-deethylase activity by spectrofluorimetric analysis in presence of NADPH regenerating solution; outline: as §2
T3 sequence (Q16678 whole entry): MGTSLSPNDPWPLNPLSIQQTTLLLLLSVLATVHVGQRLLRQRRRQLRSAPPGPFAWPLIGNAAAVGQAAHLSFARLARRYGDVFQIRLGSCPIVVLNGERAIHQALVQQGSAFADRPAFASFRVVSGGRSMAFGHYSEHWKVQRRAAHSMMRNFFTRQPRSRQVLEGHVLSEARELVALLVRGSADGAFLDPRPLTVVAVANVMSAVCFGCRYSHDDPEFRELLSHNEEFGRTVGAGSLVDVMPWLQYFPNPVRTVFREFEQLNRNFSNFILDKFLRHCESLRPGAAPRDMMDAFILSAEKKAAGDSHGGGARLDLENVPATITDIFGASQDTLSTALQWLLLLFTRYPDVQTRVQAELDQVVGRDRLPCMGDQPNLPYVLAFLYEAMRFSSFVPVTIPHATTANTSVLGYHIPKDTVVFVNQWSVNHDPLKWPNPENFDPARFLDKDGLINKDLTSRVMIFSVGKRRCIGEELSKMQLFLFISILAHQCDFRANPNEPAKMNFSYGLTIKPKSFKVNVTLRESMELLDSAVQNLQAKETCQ

[4] = organism: Homo sapiens; assay: Selectivity ratio of Ki for human microsomal CYP1A1 to Ki for human microsomal CYP1A2; outline: as §1
[5] = organism: Homo sapiens; assay: Selectivity ratio of Ki for human microsomal CYP1B1 to Ki for human microsomal CYP1A2; outline: as §1
[6] = target: T2, Cytochrome P450 1A2; assay: (§3) Time-dependent inhibition of human microsomal CYP1A2-dependent methoxyresorufin-O-demethylase activity by spectrofluorimetric analysis in presence of NADPH regenerating solution
Outline: (§4)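 1A2 MROD run with NADPH at 0.0125, 0.025, 0.05 and 0.1 µM inhibitor, product monitored continuously over 6 min. Activity at different times came from first derivatives of product curves, expressed as % of control remaining. KI and limiting kinact were derived from the resulting linear plot.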

[7] = target: T1, Cytochrome P450 1A1; assay: Inhibition of human microsomal CYP1A1-dependent ethoxyresorufin-O-deethylase activity at 10 nM measured over 6 mins by spectrofluorimetric analysis in absence of NADPH regenerating solution; details: 0.1 h, 0.01 µM
Outline: (§5)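 Microsomal P450 in 0.1 M potassium phosphate pH 7.6 with MgCl2 and 10 nM inhibitor in DMSO, 2 mL final. Preincubated 5 min at 37 °C either with NADPH-regenerating solution, or without it, with NADPH then added at start. Reaction started with ethoxyresorufin (final 5 µM). Resorufin formation followed 6 min at 37 °C.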

[8] = target: T3, Cytochrome P450 1B1; assay: Inhibition of human microsomal CYP1B1-dependent ethoxyresorufin-O-deethylase activity at 10 nM measured over 6 mins by spectrofluorimetric analysis in absence of NADPH regenerating solution; details: 0.1 h, 0.01 µM; outline: as §5
[9] = target: T1, Cytochrome P450 1A1; assay: Inhibition of human microsomal CYP1A1-dependent ethoxyresorufin-O-deethylase activity at 10 nM preincubated for 5 mins followed by NADPH regenerating solution and substrate addition measured over 6 mins by spectrofluorimetric analysis; details: 0.1 h, 0.01 µM; outline: as §5
[10] = target: T3, Cytochrome P450 1B1; assay: Inhibition of human microsomal CYP1B1-dependent ethoxyresorufin-O-deethylase activity at 10 nM preincubated for 5 mins followed by NADPH regenerating solution and substrate addition measured over 6 mins by spectrofluorimetric analysis; details: 0.1 h, 0.01 µM; outline: as §5
[11] = target: T4, CYP1A2 (Homo sapiens, UniProt P05177); assay: as §3; details: human microsomal CYP1A2, probe methoxyresorufin (O-demethylation); outline: as §4
T4 sequence (P05177 whole entry): T2 sequence (P05177 whole entry)

[12] = target: T2, Cytochrome P450 1A2; assay: Inhibition of human microsomal CYP1A2-dependent methoxyresorufin-O-demethylase activity at 10 nM measured over 6 mins by spectrofluorimetric analysis in absence of NADPH regenerating solution; details: 0.1 h, 0.01 µM
[13] = target: T4, CYP1A2; assay: Inhibition of human microsomal CYP1A2-dependent methoxyresorufin-O-demethylase activity at 10 nM preincubated for 5 mins followed by NADPH regenerating solution and substrate addition measured over 6 mins by spectrofluorimetric analysis relative to control; details: human microsomal CYP1A2, probe methoxyresorufin (O-demethylation)
[14] = target: T2, Cytochrome P450 1A2; assay: Inhibition of CYP1A2-dependent methoxyresorufin-O-demethylase activity in human HepG2 cells at 10^-5 M preincubated for 24 hrs followed by substrate addition measured at 10, 30, 60 mins by fluorescence assay; format: cell-based; details: hepg2, 1 h, 10 µM
Outline: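 HepG2 cells (DMEM, 10% FBS) were plated at 2 × 10^5 per well overnight. They were exposed 24 h to compound (final 10^-4 to 10^-7 M) in DMSO, with βNF 10^-5 M as positive control. Cells were PBS-washed and given medium with 5 × 10^-6 M methoxyresorufin. Resorufin fluorescence (ex 535/em 585 nm) was read at 10, 30 and 60 min. Triplicate, three independent runs, unpaired t test versus DMSO.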

O=c1cc(-c2ccccc2)oc2c1ccc1ccccc12 [ALPHA-NAPHTHOFLAVONE]
Ki [1]: 0.045 µM

Cc1cc2c(ccc3c(-c4ccccc4)c(C)c(=O)oc32)o1
Ki [1]: 11.6 µM
Ki [2]: 3.7 µM
Ki [3]: 22.6 µM
Ratio Ki [4]: 3.1
Ratio Ki [5]: 6.1
TDI [6]: Not Active

Cc1cc(=O)oc2c1ccc1ncccc12
Ki [1]: 101 µM
Ki [2]: 14.2 µM
Ki [3]: 46.6 µM
Ratio Ki [4]: 7.1
Ratio Ki [5]: 3.3
TDI [6]: Not Active

O=c1cc(-c2ccccc2)oc2c3c(cc(O)c12)OCC=C3
Ki [1]: 0.11 µM
Ki [3]: 0.0056 µM

Cc1cc2c(ccc3c(C(F)(F)F)cc(=O)oc32)o1
Ki [1]: 60.7 µM
Ki [2]: 1.35 µM
Ki [3]: 46.8 µM
Ratio Ki [4]: 45
Ratio Ki [5]: 35
TDI [6]: Not Active

O=c1cc(-c2ccccc2)c2ccc3c(c2o1)C=CCO3
Ki [1]: 25.2 µM
Ki [2]: 1.29 µM
Ki [3]: 5.04 µM
Ratio Ki [4]: 20
Ratio Ki [5]: 3.9
TDI [6]: Not Active

Cc1cc2c(ccc3c(C)cc(=O)oc32)o1
Ki [1]: 37.9 µM
Ki [2]: 1.15 µM
Ki [3]: 7.46 µM
Ratio Ki [4]: 33
Ratio Ki [5]: 6.5
TDI [6]: Not Active

O=c1cc(-c2ccccc2)oc2c1ccc1ncccc12
Ki [1]: 0.04 µM
Ki [2]: 0.076 µM
Ki [3]: 0.12 µM
Ratio Ki [4]: 0.5
Ratio Ki [5]: 1.8

Cc1cc(=O)oc2c3c(ccc12)OCC=C3
Ki [1]: 110 µM
Ki [2]: 1.51 µM
Ki [3]: 12 µM
Ratio Ki [4]: 73
Ratio Ki [5]: 7.9
TDI [6]: Not Active

Cc1cc2c(cc(O)c3c(=O)cc(-c4ccccc4)oc32)o1
Ki [1]: 0.47 µM
Ki [2]: 0.044 µM
Ki [3]: 0.1 µM
Ratio Ki [4]: 11
Ratio Ki [5]: 2.3
inhibition (INH) [7]: Not Active
inhibition (INH) [8]: Not Active
inhibition (INH) [9]: Not Active
inhibition (INH) [10]: Not Active
kinact [11]: 0.00433 s⁻¹
inhibition (INH) [12]: Active
inhibition at 0.1 h, 0.01 µM [13]: > 90%

Cc1c(-c2ccccc2)c2ccc3c(c2oc1=O)C=CCO3
Ki [1]: 18.4 µM
Ki [2]: 1.72 µM
Ki [3]: 21.2 µM
Ratio Ki [4]: 11
Ratio Ki [5]: 12
TDI [6]: Not Active

O=c1cc(-c2ccccc2)oc2ccc3ccccc3c12 [BETA-NAPHTHOFLAVONE]
inhibition (INH) [14]: Not Active

O=c1cc(-c2ccccc2)c2ccc3c(c2o1)OCO3
Ki [1]: > 200 µM
Ki [2]: 3.55 µM
TDI [6]: Not Active

O=c1cc(-c2ccccc2)oc2c3c(ccc12)OCO3
Ki [1]: 1.23 µM
Ki [2]: 0.09 µM
Ki [3]: 0.48 µM
Ratio Ki [4]: 14
Ratio Ki [5]: 5.3

O=c1cc(-c2ccccc2)oc2c3c(ccc12)OCC=C3
Ki [1]: 0.27 µM

Cc1cc2c(ccc3c(-c4ccccc4)cc(=O)oc32)o1
Ki [1]: 12 µM
Ki [2]: 5.02 µM
Ki [3]: 4.62 µM
Ratio Ki [4]: 2.4
Ratio Ki [5]: 0.9
TDI [6]: Not Active

Cc1nc2c([nH]1)c(=O)n(C)c(=O)n2Cc1ccco1 [FURAFYLLINE]
Ki [1]: > 200 µM
Ki [3]: > 200 µM
